Experiments:
[1] = tested on: cholesterol-laden macrophages; assay: PA colocalization with cholesterol; assay type: cell-based; conditions: 32 μM LXR or PA epitope equivalents, 24 hours
[2] = tested on: ABCA1; assay: ABCA1 and CD68 immunofluorescence in aortic roots; assay type: in vivo; conditions: LDLR KO mice, eight weeks of twice weekly injections, versus PBS control, n≥6
In short: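 LDLR KO male and female mice, obtained at 4 weeks, fed high-fat diet 14 weeks, then given tail-vein injections twice weekly for 8 weeks under isoflurane; PBS controls. Perfused with PBS and 2% paraformaldehyde; aortic roots sectioned. Blocked in TBST (0.1% Triton) with 10% horse serum 1 h RT; anti-CD68 (1:500) and anti-ABCA1 (1:1000) overnight 4 °C. Fluorescence pixel intensity quantified; two-factor ANOVA, Dunnett's vs PBS, n≥6.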

[3] = tested on: RIP3; assay: Liver toxicity by RIP3 expression; conditions: mouse, in vivo
[4] = Cleavage of niche-responsive LXR PAs; assay type: physicochemical; conditions: 1 mM PA, 37 °C
In short: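 Linker-bearing PAs at 1 mM in PBS. ROS-linked: 250 μM H2O2 + 50 μM CuSO4. NDEC-linked: 10 mM TCEP. SPDP-linked: 10 mM TCEP or 10 mM DTT. PBS-only controls. Incubated at 37 °C, 5% CO2; sampled at 24 h, 4 and 7 days; stored −20 °C. LC-MS: C18 UPLC column at 40 °C, electrospray 4.7 kV, capillary 350 °C, 150–2000 m/z, 120,000 resolution.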

Question: With `O=C(O)Cc1cccc(OCCCN(Cc2cccc(C(F)(F)F)c2Cl)CC(c2ccccc2)c2ccccc2)c1` [LXR, GW3965] as the compound, how does the “confocal microscopy observation of cholesterol-laden macrophages” value [1] read?
Answer: appeared to be undergoing cell death

Question: And the “ABCA1 expression relative to number of CD68+ macrophages” value [2]?
Answer: significant increase in ABCA1 expression

Question: And the “liver toxicity by RIP3 expression” value [3]?
Answer: Liver toxicity was observed

Question: With “C16-VVAAEE-PEG4-NDEC-K(LXR) [NDEC-LXR PA]” as the compound, how does the “PA cleavage by day 4” value ([4]; 10 mM TCEP in PBS, day 4, LC-MS) read?
Answer: complete cleavage

Question: Which “PA cleavage after 1 week” value ([4]; 250 μM H2O2 + 50 μM CuSO4 in PBS, 1 week, LC-MS) does the source give for “C16-VVAAEE-PEG4-K-PPPPP-K(Mtt) [ROS-LXR PA]” here?
Answer: completely cleaved
